The source of these data is ChEMBL document CHEMBL4414571, “Sordarin Diterpene Glycosides with an Unusual 1,3-Dioxolan-4-one Ring from the Zoanthid-Derived Fungus Curvularia hawaiiensis TA26-15” (2019).

In brackets after ≈: the same amount, converted by molar mass.

Usually MIC stands for the lowest concentration that inhibits growth of the organism. The low end stands for inhibition by little substance, the high end for a need for much substance.

This test concerns Candida albicans. Put plainly: Antifungal activity against Candida albicans ATCC 10231 by NCCLS-protocol based microplate reader analysis. The test is classed as functional. In short, it runs like this: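 Broth microdilution per NCCLS. Strains grown on potato dextrose agar; inoculum prepared from broth culture (28 °C, 48 h) and adjusted to 104 mycelial fragments/mL. Compounds from 100 μM DMSO stock were serially diluted in triplicate, spore suspension added to 200 μL final volume. Carbendazim served as positive control. Absorbance read at 492 nm after incubation; MIC calculated.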
As for `CO[C@@H]1[C@@H](C)O[C@@H](OC[C@@]23C[C@@H]4[C@H](C)CC[C@H]4[C@@]4(C=O)C[C@@H]2C=C(C(C)C)[C@@]34C(=O)O)[C@@H](O)[C@@]12OC(=O)[C@H](CCCCCCCC(=O)O)O2`, the minimum inhibitory concentration (MIC) was found to be 3.7 µM (≈ 2.56 µg/mL). This lies in the single-digit micromolar range.

In turn, `CO[C@@H]1[C@@H](C)O[C@@H](OC[C@@]23C[C@@H]4[C@H](C)CC[C@H]4[C@@]4(C(=O)O)C[C@@H]2C=C(C(C)C)[C@@]34C(=O)O)[C@@H](O)[C@@]12OC(=O)[C@H](CCCCCCCC(=O)O)O2` came in with a minimum inhibitory concentration (MIC) of 15 µM (≈ 10.6 µg/mL). Against the preceding molecule, the MIC is about 4.1-fold higher.

Turning to `COC(=O)CCC[C@@H]1O[C@@]2(OC1=O)[C@H](O)[C@H](OC[C@@]13C[C@@H]4[C@H](C)CC[C@H]4[C@@]4(C=O)C[C@@H]1C=C(C(C)C)[C@@]34C(=O)O)O[C@H](C)[C@H]2OC`, the minimal inhibitory concentration (MIC) came to 9.8 µM (≈ 6.36 µg/mL).

`CC(C)C1=C[C@H]2C[C@]3(C(=O)O)[C@@H]4CC[C@@H](C)[C@H]4C[C@@]2(CO)[C@]13C(=O)O`: the minimum inhibitory concentration (MIC) was 24 µM (≈ 8.36 µg/mL). Compared with the last molecule, the MIC is about 2.4-fold higher.

Consider `CO[C@@H]1[C@@H](C)O[C@@H](OC[C@@]23C[C@@H]4[C@H](C)CC[C@H]4[C@@]4(C=O)C[C@@H]2C=C(C(C)C)[C@@]34C(=O)O)[C@@H](O)[C@@]12OC(=O)[C@H](CCCCCC(=O)O)O2`, for which the minimal inhibitory concentration (MIC) was 8.7 µM (≈ 5.77 µg/mL). This MIC lies about 2.8-fold lower than the previous one.

Consider `COC(=O)CCCCCCC[C@@H]1O[C@@]2(OC1=O)[C@H](O)[C@H](OC[C@@]13C[C@@H]4[C@H](C)CC[C@H]4[C@@]4(C=O)C[C@@H]1C=C(C(C)C)[C@@]34C(=O)O)O[C@H](C)[C@H]2OC`, for which the MIC came to 2.9 µM (≈ 2.04 µg/mL).

Molecule `COC(=O)CCCCCCC[C@@H]1O[C@@]2(OC1=O)[C@H](O)[C@H](OC[C@@]13C[C@@H]4[C@H](C)CC[C@H]4[C@@]4(C(=O)O)C[C@@H]1C=C(C(C)C)[C@@]34C(=O)O)O[C@H](C)[C@H]2OC` returned a minimum inhibitory concentration (MIC) of 13 µM (≈ 9.37 µg/mL).

For the molecule `CO[C@@H]1[C@@H](C)O[C@@H](OC[C@@]23C[C@@H]4[C@H](C)CC[C@H]4[C@@]4(C=O)C[C@@H]2C=C(C(C)C)[C@@]34C(=O)O)[C@@H](O)[C@@]12OC(=O)[C@H](CCCC(=O)O)O2`, the minimum inhibitory concentration (MIC) worked out at 12 µM (≈ 7.62 µg/mL).

In turn, `CC(C)C1=C[C@H]2C[C@]3(C=O)[C@@H]4CC[C@@H](C)[C@H]4C[C@@]2(CO)[C@]13C(=O)O` yielded a minimal inhibitory concentration (MIC) of 18 µM (≈ 5.98 µg/mL). Compared with the last molecule, the MIC is about 1.5-fold higher.

On to `COC(=O)Nc1nc2ccccc2[nH]1` [CARBENDAZIM], for which the MIC is 0.16 µM (≈ 0.0306 µg/mL).
